Laboratory results: ChEMBL document CHEMBL1142707, “Bisaryloxime ethers as potent inhibitors of transthyretin amyloid fibril formation” (J Med Chem, 2005)

Key:
[1] = molecular target: Transthyretin (Homo sapiens) (UniProt P02766); assay: Binding stoichiometry to TTR in human blood plasma determined by antibody capture/HPLC method; type: cell-free
Procedure, shortened: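 Human blood plasma spiked to 10.8 µM test compound from a 2.16 mM DMSO stock and incubated 24 h at 37 °C. Plasma was precleared with plain Sepharose for 1 h at 4 °C, then split into three aliquots for anti-TTR antibody-resin capture (20 min, 4 °C) in 10 mM Tris pH 8.0, 140 mM NaCl. Resin washed, eluted with 100 mM triethylamine pH 11.5, eluate analysed by HPLC for compound:TTR stoichiometry.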

[2] = molecular target: Transthyretin (Homo sapiens) (UniProt P02766); assay: Percentage of WT-TTR (3.6 uM) amyloid fibril formation at pH 4.4 upon incubation with the compound (7.2 uM)
Procedure, shortened: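 WT-TTR (7.2 µM, 0.4 mg/mL) in 10 mM phosphate pH 7.2, 100 mM KCl, 1 mM EDTA was preincubated 30 min at 37 °C with inhibitor added from a 1.44 mM DMSO stock. An equal volume of 200 mM acetate pH 4.2 brought the sample to pH 4.4 (3.6 µM TTR, 7.2 µM compound final). Left 72 h at 37 °C, vortexed, turbidity read at 350 and 400 or 500 nm. Run in duplicate or triplicate.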

[3] = molecular target: Transthyretin (Homo sapiens) (UniProt P02766); assay: Percentage compound remaining at the conclusion of the acid-mediated fibril formation assay (72 h) in absence of TTR, assay conditions, compound (7.2 uM), pH 4.4, 37C
Procedure, shortened: (§1)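 Compound at 7.2 µM was incubated in the dark with or without 3.6 µM WT-TTR under acid fibril conditions (pH 4.4, 37 °C, 72 h). Analytical RP-HPLC peak area of the compound at the end was compared with the area at the start. Measurement error stated as 4%.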

[4] = molecular target: Transthyretin (Homo sapiens) (UniProt P02766); assay: Percentage compound remaining at the conclusion of the acid-mediated fibril formation assay (72 h), assay conditions compound (7.2 uM), WT-TTR (3.6 uM, pH 4.4, 37C); procedure, shortened: as §1

Row | Binding stoichiometry [1] | Formation [2] [%] | Activity [3] [%] | Activity [4] [%] | Structure (SMILES)
1 | 1.83 | 3 |  |  | Oc1c(I)cc(/C=N/Oc2cc(F)cc(F)c2)cc1I
2 |  | 57 |  |  | FC(F)(F)c1cccc(/C=N/Oc2ccccc2C(F)(F)F)c1
3 |  | 90 |  |  | Fc1cc(F)cc(O/N=C/c2cc(Cl)cc(Cl)c2)c1
4 | < 0.5 | 6 |  |  | O=C(O)c1cccc(/C=N/Oc2cc(F)cc(F)c2)c1
5 |  | 15 |  |  | O=C(O)c1cccc(/C=N/Oc2cccc(C(=O)O)c2)c1
6 | 1.71 | 1 | 89 | 100 | Oc1c(I)cc(/C=N/Oc2ccccc2C(F)(F)F)cc1I
7 |  | 77 |  |  | O=C(O)c1ccc(/C=N/Oc2ccccc2)cc1
8 | < 0.5 | 9 |  |  | O=C(O)c1cccc(/C=N/Oc2cccc(C(F)(F)F)c2)c1
9 |  | 72 |  |  | FC(F)(F)c1cccc(O/N=C/c2cc(Cl)cc(Cl)c2)c1
10 |  | 63 |  |  | Clc1cccc(Cl)c1/C=N/Oc1ccccc1
11 |  | 83 |  |  | O=C(O)c1cccc(O/N=C/c2ccc(C(F)(F)F)cc2)c1
12 |  | 71 |  |  | Fc1cc(F)cc(O/N=C/c2ccccc2C(F)(F)F)c1
13 | 0.53 | 9 |  |  | O=C(O)c1ccc(O/N=C/c2cc(Cl)cc(Cl)c2)cc1
14 | 0.89 | 0 | 24 | 79 | Oc1c(I)cc(/C=N/Oc2ccccc2)cc1I
15 |  | 83 |  |  | FC(F)(F)c1cccc(O/N=C/c2ccccc2C(F)(F)F)c1
16 | 1.17 | 4 |  |  | Oc1c(Br)cc(/C=N/Oc2cccc(C(F)(F)F)c2)cc1Br
17 | < 0.5 | 8 |  |  | O=C(O)c1cccc(O/N=C/c2cc(F)cc(F)c2)c1
18 |  | 87 |  |  | Fc1cc(F)cc(O/N=C/c2ccccc2)c1
19 |  | 83 |  |  | FC(F)(F)c1cccc(O/N=C/c2ccccc2)c1
20 |  | 59 |  |  | O=C(O)c1ccccc1O/N=C/c1c(Cl)cccc1Cl
21 | < 0.5 | 0 |  |  | O=C(O)c1ccccc1O/N=C/c1cc(I)c(O)c(I)c1
22 |  | 46 |  |  | O=C(O)c1ccc(/C=N/Oc2ccc(C(=O)O)cc2)cc1
23 | 1.86 | 1 | 78 | 98 | Oc1c(Br)cc(/C=N/Oc2ccccc2C(F)(F)F)cc1Br
24 |  | 92 |  |  | FC(F)(F)c1cccc(/C=N/Oc2ccccc2)c1

Row | Binding stoichiometry [1] | Formation [2] [%] | Activity [3] [%] | Activity [4] [%] | Structure (SMILES)
25 |  | 27 |  |  | O=C(O)c1cccc(O/N=C/c2cccc(C(F)(F)F)c2)c1
26 | < 0.5 | 0 |  |  | O=C(O)c1cccc(O/N=C/c2cc(Br)c(O)c(Br)c2)c1
27 |  | 91 |  |  | O=C(O)c1ccccc1/C=N/Oc1ccccc1
28 |  | 93 |  |  | FC(F)(F)c1ccc(/C=N/Oc2cccc(C(F)(F)F)c2)cc1
29 |  | 68 |  |  | FC(F)(F)c1ccc(/C=N/Oc2cc(Cl)cc(Cl)c2)cc1
30 |  | 78 |  |  | O=C(O)c1ccccc1O/N=C/c1cc(F)cc(F)c1
31 | 0.71 | 1 |  |  | O=C(O)c1cccc(O/N=C/c2c(Cl)cccc2Cl)c1
32 |  | 32 |  |  | O=C(O)c1ccc(O/N=C/c2ccccc2)cc1
33 |  | 50 |  |  | O=C(O)c1cccc(O/N=C/c2ccccc2)c1
34 |  | 83 |  |  | FC(F)(F)c1cccc(/C=N/Oc2cccc(C(F)(F)F)c2)c1
35 |  | 74 |  |  | O=C(O)c1ccccc1O/N=C/c1cccc(C(F)(F)F)c1
36 |  | 91 |  |  | O=C(O)c1ccccc1O/N=C/c1ccccc1
37 | 1.42 | 3 |  |  | Oc1c(Br)cc(/C=N/Oc2cc(F)cc(F)c2)cc1Br
38 | < 0.5 | 1 | 4 | 74 | O=C(O)c1ccccc1O/N=C/c1cc(Cl)cc(Cl)c1
39 | < 0.5 | 0 |  |  | O=C(O)c1ccccc1O/N=C/c1cc(Br)c(O)c(Br)c1
40 |  | 87 |  |  | O=C(O)c1cccc(/C=N/Oc2ccccc2C(=O)O)c1
41 |  | 94 |  |  | Fc1cc(F)cc(/C=N/Oc2cc(F)cc(F)c2)c1
42 |  | 87 |  |  | O=C(O)c1ccc(/C=N/Oc2ccccc2C(=O)O)cc1
43 |  | 94 |  |  | O=C(O)c1ccc(O/N=C/c2ccc(C(F)(F)F)cc2)cc1
44 |  | 79 |  |  | O=C(O)c1cccc(/C=N/Oc2ccccc2)c1
45 |  | 15 |  |  | FC(F)(F)c1ccccc1O/N=C/c1c(Cl)cccc1Cl
46 |  | 86 |  |  | Fc1cc(F)cc(O/N=C/c2cccc(C(F)(F)F)c2)c1
47 |  | 75 |  |  | O=C(O)c1ccccc1/C=N/Oc1ccccc1C(F)(F)F
48 | 1.02 | 4 |  |  | Oc1c(I)cc(/C=N/Oc2cccc(C(F)(F)F)c2)cc1I

Row | Binding stoichiometry [1] | Formation [2] [%] | Activity [3] [%] | Activity [4] [%] | Structure (SMILES)
49 |  | 21 |  |  | FC(F)(F)c1cccc(O/N=C/c2c(Cl)cccc2Cl)c1
50 | < 0.5 | 0 | 81 | 77 | O=C(O)c1cccc(O/N=C/c2cc(I)c(O)c(I)c2)c1
51 |  | 32 |  |  | FC(F)(F)c1ccccc1/C=N/Oc1cc(Cl)cc(Cl)c1
52 |  | 84 |  |  | O=C(O)c1ccccc1/C=N/Oc1cc(F)cc(F)c1
53 | < 0.5 | 0 |  |  | O=C(O)c1cccc(O/N=C/c2cc(Cl)cc(Cl)c2)c1
54 | 0.81 | 0 | 85 | 81 | O=C(O)c1ccc(O/N=C/c2c(Cl)cccc2Cl)cc1
55 |  | 95 |  |  | Fc1cc(F)cc(/C=N/Oc2ccccc2)c1
56 | 0.56 | 3 |  |  | O=C(O)c1cccc(/C=N/Oc2cc(Cl)cc(Cl)c2)c1
57 |  | 56 |  |  | FC(F)(F)c1ccccc1O/N=C/c1ccccc1
58 |  | 94 |  |  | O=C(O)c1cccc(O/N=C/c2ccccc2C(=O)O)c1
59 |  | 13 |  |  | O=C(O)c1ccc(O/N=C/c2cccc(C(=O)O)c2)cc1
60 |  | 75 |  |  | Fc1cc(F)cc(/C=N/Oc2ccccc2C(F)(F)F)c1
61 |  | 83 |  |  | FC(F)(F)c1ccccc1/C=N/Oc1ccccc1C(F)(F)F
62 |  | 77 |  |  | Fc1cc(F)cc(O/N=C/c2ccc(C(F)(F)F)cc2)c1
63 |  | 55 |  |  | FC(F)(F)c1cccc(/C=N/Oc2cc(Cl)cc(Cl)c2)c1
64 |  | 63 |  |  | Clc1cc(Cl)cc(/C=N/Oc2cc(Cl)cc(Cl)c2)c1
65 |  | 30 |  |  | O=C(O)c1ccccc1/C=N/Oc1cc(Cl)cc(Cl)c1
66 |  | 24 |  |  | Fc1cc(F)cc(O/N=C/c2c(Cl)cccc2Cl)c1
67 |  | 61 |  |  | Fc1cc(F)cc(/C=N/Oc2cc(Cl)cc(Cl)c2)c1
68 |  | 56 |  |  | Clc1cc(Cl)cc(/C=N/Oc2ccccc2)c1
69 |  | 18 |  |  | O=C(O)c1ccc(O/N=C/c2cc(F)cc(F)c2)cc1
70 | 0.78 | 9 |  |  | O=C(O)c1ccc(/C=N/Oc2cc(Cl)cc(Cl)c2)cc1
71 | 1.02 | 0 | 8 | 76 | Oc1c(Br)cc(/C=N/Oc2ccccc2)cc1Br
72 |  | 84 |  |  | O=C(O)c1ccccc1/C=N/Oc1cccc(C(F)(F)F)c1

Row | Binding stoichiometry [1] | Formation [2] [%] | Activity [3] [%] | Activity [4] [%] | Structure (SMILES)
73 | 1.31 | 0 | 79 | 84 | O=C(O)c1ccc(O/N=C/c2ccccc2C(F)(F)F)cc1
74 |  | 96 |  |  | C(=N\Oc1ccccc1)/c1ccccc1
75 | 0.55 | 4 |  |  | Oc1c(I)cc(/C=N/Oc2cc(Cl)cc(Cl)c2)cc1I
76 |  | 39 |  |  | Clc1cc(Cl)cc(O/N=C/c2ccccc2)c1
77 |  | 62 |  |  | Clc1cc(Cl)cc(O/N=C/c2c(Cl)cccc2Cl)c1
78 | 0.69 | 3 |  |  | Oc1c(Br)cc(/C=N/Oc2cc(Cl)cc(Cl)c2)cc1Br
79 |  | 97 |  |  | O=C(O)c1ccc(O/N=C/c2ccccc2C(=O)O)cc1
80 |  | 34 |  |  | O=C(O)c1ccccc1O/N=C/c1ccccc1C(F)(F)F
81 |  | 65 |  |  | FC(F)(F)c1ccccc1/C=N/Oc1ccccc1
82 |  | 50 |  |  | O=C(O)c1ccc(O/N=C/c2cccc(C(F)(F)F)c2)cc1
83 | < 0.5 | 1 | 91 | 83 | O=C(O)c1ccc(O/N=C/c2cc(I)c(O)c(I)c2)cc1
84 |  | 33 |  |  | FC(F)(F)c1ccccc1O/N=C/c1cc(Cl)cc(Cl)c1
85 |  | 98 |  |  | FC(F)(F)c1ccc(/C=N/Oc2ccccc2)cc1
86 |  | 12 |  |  | O=C(O)c1ccc(/C=N/Oc2cccc(C(F)(F)F)c2)cc1
87 | 1.07 | 6 |  |  | O=C(O)c1cccc(/C=N/Oc2ccccc2C(F)(F)F)c1
88 |  | 90 |  |  | O=C(O)c1ccccc1O/N=C/c1ccc(C(F)(F)F)cc1
89 | < 0.5 | 0 | 88 | 81 | O=C(O)c1ccc(O/N=C/c2cc(Br)c(O)c(Br)c2)cc1
90 |  | 88 |  |  | Fc1cc(F)cc(/C=N/Oc2cccc(C(F)(F)F)c2)c1
91 |  | 31 |  |  | O=C(O)c1ccc(/C=N/Oc2cccc(C(=O)O)c2)cc1
92 |  | 81 |  |  | FC(F)(F)c1ccc(/C=N/Oc2ccccc2C(F)(F)F)cc1
93 | 1 | 1 | 20 | 88 | O=C(O)c1cccc(O/N=C/c2ccccc2C(F)(F)F)c1
94 | < 0.5 | 9 |  |  | O=C(O)c1ccc(/C=N/Oc2cc(F)cc(F)c2)cc1
